Data published in paper PMC2774623 (Biochemistry, 2008).

B1: NBD1 ΔF508: purified ΔF508 mutated recombinant murine NBD1 of CFTR (spanning sequence 389−673) (protein)
chain: TTGIIMENVTAFWEEGFGELLEKVQQSNGDRKHSSDENNVSFSHLCLVGNPVLKNINLNIEKGEMLAITGSTGSGKTSLLMLILGELEASEGIIKHSGRVSFCSQFSWIMPGTIKENIIGVSYDEYRYKSVVKACQLQQDITKFAEQDNTVLGEGGVTLSGGQRARISLARAVYKDADLYLLDSPFGYLDVFTEEQVFESCVCKLMANKTRILVTSKMEHLRKADKILILHQGSSYFYGTFSELQSLRPDFSSKLMGYDTFDQFTEERRSSILTETLRRFSVDD
B2: NBD1 wt: purified wild-type recombinant murine NBD1 of CFTR (spanning sequence 389−673) (protein)
chain: TTGIIMENVTAFWEEGFGELLEKVQQSNGDRKHSSDENNVSFSHLCLVGNPVLKNINLNIEKGEMLAITGSTGSGKTSLLMLILGELEASEGIIKHSGRVSFCSQFSWIMPGTIKENIIFGVSYDEYRYKSVVKACQLQQDITKFAEQDNTVLGEGGVTLSGGQRARISLARAVYKDADLYLLDSPFGYLDVFTEEQVFESCVCKLMANKTRILVTSKMEHLRKADKILILHQGSSYFYGTFSELQSLRPDFSSKLMGYDTFDQFTEERRSSILTETLRRFSVDD

Target: CK2α catalytic subunit
Assay: SPR
Type: binding, human
Conditions: for kd (s^−1) × 10^−3: SPR BIAcoreX, CK2α coupled to CM5 chip, 25 °C, HBS pH 7.4, Langmuir 1:1 model; for association constant ka (as printed in text): SPR, binding to CK2α, unit not given
In short: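 Recombinant human CK2α, expressed in E. coli, amine-coupled to a CM5 chip (1600 RU). Mouse NBD1 analyte, wild type or ΔF508, at 15 μM, flowed at 10 μL/min, 25 °C, in HBS (10 mM Hepes pH 7.4, 150 mM NaCl, 3 mM EDTA, 0.005% P20). Blank-surface response subtracted; rate constants fitted to a 1:1 binding model.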

Row | Molecule | kd (s^−1) × 10^−3 [s^−1 × 10^−3] | association constant ka (as printed in text)
1 | B1 | 0.0877 | 0.96 × 10^3
2 | B2 | 0.335 | 0.135 × 10^3
